In ChEMBL document CHEMBL1944515 (J Med Chem, 2012):

Legend:
[1] = Inhibition of tubulin polymerization
Method in brief: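 Bovine brain tubulin at 10 μM in glutamate buffer was preincubated with compound at varying concentrations at 30 °C, then cooled to 0 °C. GTP was added to 0.4 mM and the mixture rewarmed to 30 °C. Assembly was followed by turbidity at 350 nm.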

[2] = test system: HT-29; experiment: Cytotoxicity against human HT-29 cells after 72 hrs by MTT assay; type: functional, cell-based; conditions: HT-29, 72 h
[3] = test system: HL-60; experiment: Cytotoxicity against human HL60 cells after 72 hrs by MTT assay; type: functional, cell-based; conditions: HL-60, 72 h
[4] = test system: MCF7; experiment: Cytotoxicity against human MCF7 cells after 72 hrs by MTT assay; type: functional, cell-based; conditions: MCF7, 72 h
[5] = test system: HeLa; experiment: Cytotoxicity against human HeLa cells after 72 hrs by MTT assay; type: functional, cell-based
[6] = test system: A549; experiment: Cytotoxicity against human A549 cells after 72 hrs by MTT assay; type: functional, cell-based; conditions: A549, 72 h
[7] = test system: Jurkat; experiment: Cytotoxicity against human Jurkat cells after 72 hrs by MTT assay; type: functional, cell-based
Method in brief: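 8 × 10^3 cells/well were preincubated 18 h at 37 °C, 5% CO2, then given graded concentrations for 72 h, with final DMSO not above 0.25%. Viability was read by MTT. […] Mean ± SE from at least three experiments.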

[8] = Inhibition of bovine tubulin polymerisation after 20 mins by turbidimetric analysis; parameters: species or system Bos taurus
Method in brief: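 Bovine brain tubulin at 10 μM was preincubated with varying compound concentrations in glutamate buffer at 30 °C, cooled to 0 °C, and 0.4 mM GTP added. Samples were warmed to 30 °C and assembly followed by turbidity at 350 nm.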

[9] = organism: Bos taurus; experiment: Displacement of [3H]colchicine from bovine tubulin at 5 uM by DEAE-cellulose filter method
Method in brief: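 Inhibition of [3H]colchicine binding was measured in mixtures of 1 μM tubulin, 5 μM [3H]colchicine and 5 μM test compound. Results are percent inhibition of binding.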

Compound | IC50 [1] [nM] | IC50 [2] [nM] | IC50 [3] [nM] | IC50 [4] [nM] | IC50 [5] [nM] | IC50 [6] [nM] | IC50 [7] [nM] | IC50 [8] [nM] | inhibition [9] [%]
COc1ccc(-c2nnnn2-c2cc(OC)c(OC)c(OC)c2)cc1N | 2000 |  |  |  |  |  |  |  | 
COc1cc(-n2nnnc2-c2ccccc2)cc(OC)c1OC |  | > 10000 | 903 | > 10000 | 4100 | > 10000 | 3.8 |  | 
COc1ccc(-c2nnnn2-c2cc(OC)c(OC)c(OC)c2)cc1Cl |  | 35.9 | 3.6 | 25.2 | 2.3 | 402 | 10 | 3500 | 50
COc1cc(-n2nnnc2-c2ccc(C(C)=O)cc2)cc(OC)c1OC |  | 6030 | 596 | > 10000 | 648 | > 10000 | 325 |  | 
CCc1ccc(-c2nnnn2-c2cc(OC)c(OC)c(OC)c2)cc1 |  | 182 | 53.1 | 12.6 | 29 | 3380 | 55.1 | 3700 | 47
COc1ccc(-c2nnnn2-c2cc(OC)c(OC)c(OC)c2)cc1OC |  | 355 | 488 | 2720 | 259 | 3570 | 345 |  | 
CCOc1ccc(-c2ncnn2-c2cc(OC)c(OC)c(OC)c2)cc1 |  |  |  |  |  |  |  | 760 | 86
CCCCOc1ccc(-c2nnnn2-c2cc(OC)c(OC)c(OC)c2)cc1 |  | > 10000 | > 10000 | > 10000 | > 10000 | > 10000 | > 10000 |  | 
COc1ccc(-c2nnnn2-c2cc(OC)c(OC)c(OC)c2)cc1F |  | 2.7 | 7.3 | 29.7 | 2.8 | 332 | 1.3 | 2100 | 60
